Measured values reported in ChEMBL document CHEMBL2010647, “N-Methylated sst2 Selective Somatostatin Cyclic Peptide Analogue as a Potent Candidate for Treating Neurogenic Inflammation” (ACS Med Chem Lett, 2011).
Calls of active or inactive are those of the source. No cut-off for these calls is given here.

molecular target: Somatostatin receptor type 2 (Homo sapiens, UniProt P30874); experiment: Binding affinity to human sst2 by in vitro receptor autoradiography assay
Sequence (P30874 whole entry): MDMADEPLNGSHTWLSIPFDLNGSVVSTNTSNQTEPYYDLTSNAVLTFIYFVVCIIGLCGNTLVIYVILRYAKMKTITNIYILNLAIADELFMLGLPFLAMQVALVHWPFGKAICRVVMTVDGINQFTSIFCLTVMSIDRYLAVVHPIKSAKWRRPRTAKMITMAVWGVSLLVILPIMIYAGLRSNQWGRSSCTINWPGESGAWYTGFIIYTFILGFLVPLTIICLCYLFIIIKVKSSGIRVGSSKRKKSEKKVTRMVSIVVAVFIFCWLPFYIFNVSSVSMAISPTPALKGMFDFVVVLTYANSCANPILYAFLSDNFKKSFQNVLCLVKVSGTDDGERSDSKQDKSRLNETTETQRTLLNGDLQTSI

CC(C)[C@@H]1NC(=O)[C@H](CCCCN)N(C)C(=O)[C@@H](Cc2c[nH]c3ccccc23)NC(=O)[C@H](Cc2ccc(O)cc2)NC(=O)[C@H](C)N(C)C(=O)[C@H](Cc2ccccc2)NC1=O and CC(C)[C@@H]1NC(=O)[C@H](CCCCN)NC(=O)[C@@H](Cc2c[nH]c3ccccc23)NC(=O)[C@H](Cc2ccc(O)cc2)NC(=O)[C@H](C)N(C)C(=O)[C@H](Cc2ccccc2)N(C)C1=O are within 1.5-fold of each other in IC50: 4.2 nM for the first, 4.4 nM for the second.

Work on CC(C)[C@@H]1NC(=O)[C@H](CCCCN)N(C)C(=O)[C@@H](Cc2c[nH]c3ccccc23)NC(=O)[C@H](Cc2ccc(O)cc2)NC(=O)[C@H](C)N(C)C(=O)[C@H](Cc2ccccc2)N(C)C1=O yielded an IC50 of 4.1 nM.

molecular target: Somatostatin receptor type 2 (Rattus norvegicus) (UniProt P30680); experiment: Inhibition of sst2 in rat trachea assessed as effect on EFS-induced CGRP release in stimulated and poststimulated tracheal fraction at 500 nM after 8 mins by radioimmunoassay technique relative to control; format: tissue-based; set-up: scale not given: the % may be the effect or the level left
Summary of the method: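 Whole tracheae from exsanguinated, deeply anaesthetised rats, two per 1.8 mL organ bath, equilibrated 60 min with oxygenated Krebs (pH 7.2, 37 °C, 1 mL/min perfusion). Three static 8 min fractions; EFS (40 V, 0.1 ms, 10 Hz, 120 s) in the second. Peptide (500 nM) added at the start of fractions 2 and 3. CGRP measured by RIA in 200 μL samples, normalised to wet tissue weight; n = 5.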

Somatostatin receptor type 2 (Rattus norvegicus), sequence (P30680 whole entry, the tested form may be a part): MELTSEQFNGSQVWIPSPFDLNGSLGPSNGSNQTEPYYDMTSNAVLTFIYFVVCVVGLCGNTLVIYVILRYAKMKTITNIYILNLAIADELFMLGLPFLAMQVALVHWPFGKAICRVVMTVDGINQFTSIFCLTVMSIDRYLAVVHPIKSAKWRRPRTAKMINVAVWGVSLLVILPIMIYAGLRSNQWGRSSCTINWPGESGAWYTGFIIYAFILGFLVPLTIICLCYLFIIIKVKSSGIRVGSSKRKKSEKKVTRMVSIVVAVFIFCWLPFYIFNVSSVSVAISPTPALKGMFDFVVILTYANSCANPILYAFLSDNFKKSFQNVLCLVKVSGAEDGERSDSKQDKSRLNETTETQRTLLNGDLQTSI

Compared with CC(C)[C@@H]1NC(=O)[C@H](CCCCN)NC(=O)[C@@H](Cc2c[nH]c3ccccc23)NC(=O)[C@H](Cc2ccc(O)cc2)NC(=O)[C@H](C)N(C)C(=O)[C@H](Cc2ccccc2)NC1=O [SEGLITIDE], CC(C)[C@@H]1NC(=O)[C@H](CCCCN)N(C)C(=O)[C@@H](Cc2c[nH]c3ccccc23)NC(=O)[C@H](Cc2ccc(O)cc2)NC(=O)[C@H](C)N(C)C(=O)[C@H](Cc2ccccc2)NC1=O is lower in Activity: 294% for the first, 182% for the second.

First: CC(C)[C@@H]1NC(=O)[C@H](CCCCN)NC(=O)[C@@H](Cc2c[nH]c3ccccc23)NC(=O)[C@H](Cc2ccc(O)cc2)NC(=O)[C@H](C)N(C)C(=O)[C@H](Cc2ccccc2)N(C)C1=O
Second: CC(C)[C@@H]1NC(=O)[C@H](CCCCN)N(C)C(=O)[C@@H](Cc2c[nH]c3ccccc23)NC(=O)[C@H](Cc2ccc(O)cc2)NC(=O)[C@H](C)N(C)C(=O)[C@H](Cc2ccccc2)N(C)C1=O
The Activity of the first is higher: 355% for the first, 343% for the second.

molecular target: Somatostatin receptor type 1 (Homo sapiens, UniProt P30872); experiment: Binding affinity to human sst1 by in vitro receptor autoradiography assay
Sequence (P30872 whole entry): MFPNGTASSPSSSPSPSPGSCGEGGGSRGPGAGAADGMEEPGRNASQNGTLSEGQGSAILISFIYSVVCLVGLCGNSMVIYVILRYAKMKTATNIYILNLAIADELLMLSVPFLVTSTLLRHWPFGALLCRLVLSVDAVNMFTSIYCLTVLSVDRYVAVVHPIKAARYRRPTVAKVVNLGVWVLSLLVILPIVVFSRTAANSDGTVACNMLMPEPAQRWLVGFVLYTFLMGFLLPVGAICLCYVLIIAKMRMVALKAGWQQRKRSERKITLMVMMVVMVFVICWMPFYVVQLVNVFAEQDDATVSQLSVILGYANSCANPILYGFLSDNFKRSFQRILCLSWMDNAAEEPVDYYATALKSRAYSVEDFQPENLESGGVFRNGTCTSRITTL

CC(C)[C@@H]1NC(=O)[C@H](CCCCN)NC(=O)[C@@H](Cc2c[nH]c3ccccc23)NC(=O)[C@H](Cc2ccc(O)cc2)NC(=O)[C@H](C)N(C)C(=O)[C@H](Cc2ccccc2)NC1=O [SEGLITIDE] and CC(C)[C@@H]1NC(=O)[C@H](CCCCN)N(C)C(=O)[C@@H](Cc2c[nH]c3ccccc23)NC(=O)[C@H](Cc2ccc(O)cc2)NC(=O)[C@H](C)N(C)C(=O)[C@H](Cc2ccccc2)NC1=O cannot be ordered by IC50: greater than 1000 nM for the first, greater than 1000 nM for the second.

CC(C)[C@@H]1NC(=O)[C@H](CCCCN)NC(=O)[C@@H](Cc2c[nH]c3ccccc23)NC(=O)[C@H](Cc2ccc(O)cc2)NC(=O)[C@H](C)N(C)C(=O)[C@H](Cc2ccccc2)N(C)C1=O and CC(C)[C@@H]1NC(=O)[C@H](CCCCN)N(C)C(=O)[C@@H](Cc2c[nH]c3ccccc23)NC(=O)[C@H](Cc2ccc(O)cc2)NC(=O)[C@H](C)N(C)C(=O)[C@H](Cc2ccccc2)N(C)C1=O cannot be ordered by IC50: greater than 1000 nM for the first, greater than 1000 nM for the second.

molecular target: Somatostatin receptor type 4 (Homo sapiens, UniProt P31391); experiment: Binding affinity to human sst4 by in vitro receptor autoradiography assay
Sequence (P31391 whole entry): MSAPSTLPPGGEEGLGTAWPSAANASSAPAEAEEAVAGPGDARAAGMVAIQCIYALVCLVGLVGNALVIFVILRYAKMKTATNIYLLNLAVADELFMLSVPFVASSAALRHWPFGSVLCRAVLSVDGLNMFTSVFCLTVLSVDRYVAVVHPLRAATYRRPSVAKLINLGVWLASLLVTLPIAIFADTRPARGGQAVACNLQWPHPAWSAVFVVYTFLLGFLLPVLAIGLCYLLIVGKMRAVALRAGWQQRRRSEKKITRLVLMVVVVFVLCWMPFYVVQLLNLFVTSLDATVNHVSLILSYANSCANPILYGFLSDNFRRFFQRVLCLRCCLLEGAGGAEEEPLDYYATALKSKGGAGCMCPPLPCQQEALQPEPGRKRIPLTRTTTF

CC(C)[C@@H]1NC(=O)[C@H](CCCCN)N(C)C(=O)[C@@H](Cc2c[nH]c3ccccc23)NC(=O)[C@H](Cc2ccc(O)cc2)NC(=O)[C@H](C)N(C)C(=O)[C@H](Cc2ccccc2)NC1=O and CC(C)[C@@H]1NC(=O)[C@H](CCCCN)NC(=O)[C@@H](Cc2c[nH]c3ccccc23)NC(=O)[C@H](Cc2ccc(O)cc2)NC(=O)[C@H](C)N(C)C(=O)[C@H](Cc2ccccc2)N(C)C1=O cannot be ordered by IC50: greater than 1000 nM for the first, greater than 1000 nM for the second.

With CC(C)[C@@H]1NC(=O)[C@H](CCCCN)N(C)C(=O)[C@@H](Cc2c[nH]c3ccccc23)NC(=O)[C@H](Cc2ccc(O)cc2)NC(=O)[C@H](C)N(C)C(=O)[C@H](Cc2ccccc2)N(C)C1=O the IC50 was 373 nM.

molecular target: Somatostatin receptor type 3 (Homo sapiens, UniProt P32745); experiment: Binding affinity to human sst3 by in vitro receptor autoradiography assay
Sequence (P32745 whole entry): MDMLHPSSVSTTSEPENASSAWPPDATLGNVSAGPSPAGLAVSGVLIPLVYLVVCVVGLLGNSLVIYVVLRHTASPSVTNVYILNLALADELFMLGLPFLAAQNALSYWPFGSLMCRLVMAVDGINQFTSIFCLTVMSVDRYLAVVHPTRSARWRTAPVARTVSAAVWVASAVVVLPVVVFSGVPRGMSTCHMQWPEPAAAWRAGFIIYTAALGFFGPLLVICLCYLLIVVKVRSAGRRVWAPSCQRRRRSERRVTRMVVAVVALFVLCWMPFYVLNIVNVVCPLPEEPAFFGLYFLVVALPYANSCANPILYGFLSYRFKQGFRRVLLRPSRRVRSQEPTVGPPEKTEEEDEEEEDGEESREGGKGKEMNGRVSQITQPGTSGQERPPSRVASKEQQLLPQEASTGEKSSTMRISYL

First: CC(C)[C@@H]1NC(=O)[C@H](CCCCN)NC(=O)[C@@H](Cc2c[nH]c3ccccc23)NC(=O)[C@H](Cc2ccc(O)cc2)NC(=O)[C@H](C)N(C)C(=O)[C@H](Cc2ccccc2)NC1=O [SEGLITIDE]
Second: CC(C)[C@@H]1NC(=O)[C@H](CCCCN)N(C)C(=O)[C@@H](Cc2c[nH]c3ccccc23)NC(=O)[C@H](Cc2ccc(O)cc2)NC(=O)[C@H](C)N(C)C(=O)[C@H](Cc2ccccc2)NC1=O
The IC50 of the first is 2.9-fold lower: 105 nM for the first, 308 nM for the second.

First: CC(C)[C@@H]1NC(=O)[C@H](CCCCN)NC(=O)[C@@H](Cc2c[nH]c3ccccc23)NC(=O)[C@H](Cc2ccc(O)cc2)NC(=O)[C@H](C)N(C)C(=O)[C@H](Cc2ccccc2)N(C)C1=O
Second: CC(C)[C@@H]1NC(=O)[C@H](CCCCN)N(C)C(=O)[C@@H](Cc2c[nH]c3ccccc23)NC(=O)[C@H](Cc2ccc(O)cc2)NC(=O)[C@H](C)N(C)C(=O)[C@H](Cc2ccccc2)N(C)C1=O
The IC50 of the first is 1.8-fold lower: 98 nM for the first, 175 nM for the second. The first is the more potent here.

molecular target: Somatostatin receptor type 5 (Homo sapiens, UniProt P35346); experiment: Binding affinity to human sst5 by in vitro receptor autoradiography assay
Sequence (P35346 whole entry): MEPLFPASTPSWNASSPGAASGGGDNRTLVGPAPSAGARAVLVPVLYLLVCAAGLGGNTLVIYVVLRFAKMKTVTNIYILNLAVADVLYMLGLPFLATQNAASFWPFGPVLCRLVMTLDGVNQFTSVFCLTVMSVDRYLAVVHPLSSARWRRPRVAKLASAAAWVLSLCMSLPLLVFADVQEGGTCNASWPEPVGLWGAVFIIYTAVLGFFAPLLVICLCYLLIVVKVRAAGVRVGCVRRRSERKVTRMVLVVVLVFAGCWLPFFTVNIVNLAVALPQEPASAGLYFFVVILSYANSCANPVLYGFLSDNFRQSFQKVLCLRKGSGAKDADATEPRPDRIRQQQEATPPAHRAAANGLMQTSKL

Going from CC(C)[C@@H]1NC(=O)[C@H](CCCCN)NC(=O)[C@@H](Cc2c[nH]c3ccccc23)NC(=O)[C@H](Cc2ccc(O)cc2)NC(=O)[C@H](C)N(C)C(=O)[C@H](Cc2ccccc2)NC1=O [SEGLITIDE] to CC(C)[C@@H]1NC(=O)[C@H](CCCCN)N(C)C(=O)[C@@H](Cc2c[nH]c3ccccc23)NC(=O)[C@H](Cc2ccc(O)cc2)NC(=O)[C@H](C)N(C)C(=O)[C@H](Cc2ccccc2)NC1=O, the IC50 rises from 81 nM to 247 nM (3-fold).

Compared with CC(C)[C@@H]1NC(=O)[C@H](CCCCN)NC(=O)[C@@H](Cc2c[nH]c3ccccc23)NC(=O)[C@H](Cc2ccc(O)cc2)NC(=O)[C@H](C)N(C)C(=O)[C@H](Cc2ccccc2)N(C)C1=O, CC(C)[C@@H]1NC(=O)[C@H](CCCCN)N(C)C(=O)[C@@H](Cc2c[nH]c3ccccc23)NC(=O)[C@H](Cc2ccc(O)cc2)NC(=O)[C@H](C)N(C)C(=O)[C@H](Cc2ccccc2)N(C)C1=O is 2.6-fold higher in IC50: 53 nM for the first, 137 nM for the second. The first is the more potent here.

tested on: Rattus norvegicus; experiment: Antiinflammatory activity in rat assessed as inhibition of mustard oil-evoked acute neurogenic plasma protein extravasation in paw skin at 100 ug/kg, ip […] administered 10 mins before induction of inflammation; format: functional
Summary of the method: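 Rats received peptide 100 μg/kg ip 10 min before inflammation was induced with 1% mustard oil on dorsal paw skin; solvent-only controls run alongside. Read-out: Evans blue accumulated per g wet skin, given as mean + SEM, n = 6–10. Tested in blocks of 14–15 rats per day over 6 days, with treatments randomized. Mann–Whitney U test vs solvent.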

CC(C)[C@@H]1NC(=O)[C@H](CCCCN)N(C)C(=O)[C@@H](Cc2c[nH]c3ccccc23)NC(=O)[C@H](Cc2ccc(O)cc2)NC(=O)[C@H](C)N(C)C(=O)[C@H](Cc2ccccc2)NC1=O was tested, and the inhibition was “inactive”.
